In ChEMBL document CHEMBL1122895, “Aldose reductase inhibitors: a potential new class of agents for the pharmacological control of certain diabetic complications” (J Med Chem, 1985) one finds IC50 data, which are given here for ten molecules.

Assay [1] has as its target T1, Aldo-keto reductase family 1 member B1 (Homo sapiens, UniProt P15121). As to the kind of experiment: Inhibitory activity against human placental aldose reductase (HPAR). Put shortly: (§1)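 Human placental aldose reductase was purified at 4 °C. Enzyme activity was read photometrically at 340 nm, with 10 mM DL-glyceraldehyde as substrate. IC50 values came from simple linear regressions of Marquardt-Levenberg iterative curve fitting.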

The target in assay [2] is Aldo-keto reductase family 1 member B1 (Rattus norvegicus, UniProt P07943). As to the kind of experiment: Inhibitory activity against rat lens aldose reductase (RLAR).
Assay [3] has as its target T1, Aldo-keto reductase family 1 member B1. As to the kind of experiment: Inhibitory activity against human placental aldose reductase in Sepharose 4B column at day 7.
For assay [4] the target is unchanged. Description: Inhibitory activity against human placental aldose reductase in Sepharose 4B column at day 1. Put shortly: as §1
The target is the same in assay [5]. As to the kind of experiment: Inhibitory activity against human placental aldose reductase in 30 -70% (NH4)2SO4.
For assay [6] the target is unchanged. Description: Inhibitory activity against human placental aldose reductase in Orange A column at day 8.
Assay [7] has the same target. As to the kind of experiment: Inhibitory activity against human placental aldose reductase in Orange A column at day 2. Put shortly: as §1
Assay [8] has the same target. Description: Inhibitory activity against human placental aldose reductase (HPAR). Put shortly: as §1
Assay [9] shares this target. Description: (§2) Inhibitory activity against human placental aldose reductase in Orange A column at time 2.
The target is the same in assay [10]. Description: Inhibitory activity against human placental aldose reductase in Sepharose 4B column at time 1.
Assay [11] has the same target. Described as §2. Put shortly:
as §1
The source holds these as a separate data set.

As to `O=C(OCc1ccccc1)c1cc(=O)c2ccc(O)cc2o1`, the IC50 in [1] stood at 3.2 µM; in assay [2] it was 2.5 µM.

On to `O=c1c(Cl)c(-c2nn[nH]n2)oc2ccccc12`, for which the IC50 was found to be 39 µM in assay [3]; 38 µM in [4]; 4.1 µM in assay [5]; 200 µM in [6]; 280 µM in assay [7].

Regarding `O=C(O)c1ccc2nc3cc(O)ccc3c(=O)n2c1`, the concentration for half-maximal inhibition (IC50) in assay [3] is 7.2 µM; in assay [4], 5 µM; in assay [5] it was 4.5 µM; in assay [6], 7.3 µM; in [7], 19 µM.

As for `CCOC(=O)C(=O)Nc1cc([N+](=O)[O-])cc(C(=O)O)c1O`, the IC50 in assay [3] stood at 8.3 µM; in assay [4], 4.5 µM; in [5], 7.3 µM; in assay [6], 4 µM; in assay [7] it was 3.2 µM.

Regarding `CC(C)OC(=O)c1cc(=O)c2ccc(O)cc2o1`, the IC50 was found to be 4.3 µM in assay [1] and 3.1 µM in assay [2].

For the molecule `O=C(O)c1cc(=O)c2ccc(O)cc2o1`, the results for the 50% inhibitory concentration (IC50) in assay [2] and in [8] were 2.2 µM and 1.8 µM, respectively.

For the molecule `CC1OC(O)C(O)C(O)C1Oc1c(-c2ccc(O)c(O)c2)oc2cc(O)cc(O)c2c1=O` (stereo not drawn), the IC50 in assay [3] was 16 µM; in assay [9] it was 16 µM; in assay [10] it was 14 µM; in assay [5], 7.1 µM; in assay [6], 9 µM.

For the molecule `O=C(O)C1=CC(=O)C2C=CC(O)=CC2O1` (stereo not drawn), the IC50 in assay [3] was found to be 3.9 µM; in assay [4] it was 4.7 µM; in [5], 1.8 µM; in assay [6], 3.1 µM; in assay [7], 5.9 µM.

Consider `CCOC(=O)c1cc(=O)c2ccc(O)cc2o1`, for which the half-inhibitory concentration (IC50) turned out to be 5 µM in assay [1] and 2.3 µM in assay [2].

With `O=C(O)CN1C(=O)c2cccc3cccc(c23)C1=O` [ALRESTATIN], the IC50 in assay [3] stood at 34 µM; in [11], 140 µM; in [10], 22 µM; in [5] it was 6.5 µM; in [6], 79 µM.
